One assay concerns the target Galectin-3 (Homo sapiens, UniProt P17931). In words: Binding affinity to galectin 3 at 20 degC by fluorescence polarization assay. In general terms: In fluorescence polarisation assays a small probe gives low polarisation when free and higher when bound to something large.
In the next assay the target is Galectin-9 (Homo sapiens, UniProt O00182). As to the kind of experiment: Binding affinity to galectin 9N terminal domain at 0 degC by fluorescence polarization assay.
Assay [1] concerns the target T1, Galectin-8 (Homo sapiens) (UniProt O00214).
T1 sequence (whole entry): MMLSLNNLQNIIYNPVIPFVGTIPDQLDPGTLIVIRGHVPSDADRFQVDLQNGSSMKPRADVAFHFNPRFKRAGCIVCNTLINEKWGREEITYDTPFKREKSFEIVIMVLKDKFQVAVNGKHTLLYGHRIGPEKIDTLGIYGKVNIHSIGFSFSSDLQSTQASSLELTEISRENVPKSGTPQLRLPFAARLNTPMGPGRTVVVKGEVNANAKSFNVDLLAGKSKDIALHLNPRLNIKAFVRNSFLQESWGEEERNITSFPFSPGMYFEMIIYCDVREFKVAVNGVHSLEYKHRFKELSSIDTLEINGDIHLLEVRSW
As to the kind of experiment: (§1) Binding affinity to galectin 8N terminal domain at 20 degC by fluorescence polarization assay.

For assay [2], the target named is T2, Galectin-1 (Homo sapiens, UniProt P09382). In words: Binding affinity to galectin 1 at 0 degC by fluorescence polarization assay.
The target in the next assay is Galectin-7 (Homo sapiens, UniProt P47929). In words: Binding affinity to galectin 7 at 0 degC by fluorescence polarization assay.
Assay [3] has as its system A549. In words: Antimigratory effect in human A549 cells assessed as cell motility at 10 nM after 24 hrs relative to control. In kind it is functional, cell-based. The method, boiled down: (§2)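 Cell motility of human A549 non-small-cell lung and PC-3 hormone-refractory prostate cancer cells measured by computer-assisted phase-contrast quantitative videomicroscopy over 12 h and 24 h with inhibitor at 1, 10 or 100 nM. Motility calculated in µm per hour and expressed as % of untreated control (100%). Triplicate experiments, mean ± SEM, Mann-Whitney test versus control.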

In another assay the target is T3, Galectin-8 (Homo sapiens, UniProt O00214).
T3 sequence (O00214 whole entry): T1 sequence (whole entry)
Described as §1.

Assay [4] has as its system PC-3. As to the kind of experiment: Antimigratory effect in human PC-3 cells assessed as cell motility at 100 nM after 24 hrs relative to control. The class given is functional, cell-based. The method, boiled down:
as §2

For assay [5], the target named is T2, Galectin-1. As to the kind of experiment: Binding affinity to galectin 1 at 20 degC by fluorescence polarization assay.
Assay [6] concerns PC-3. In words: Antimigratory effect in human PC-3 cells assessed as cell motility at 1 nM after 24 hrs relative to control. In kind it is functional, cell-based. Put shortly:
as §2

In assay [7] the test system is A549. As to the kind of experiment: Antimigratory effect in human A549 cells assessed as cell motility at 100 nM after 24 hrs relative to control. The class given is functional, cell-based. The method, boiled down:
as §2

The source made the active and inactive calls. The rule behind the calls is not given here. Some results are limits rather than exact numbers.

T2 sequence (P09382 whole entry): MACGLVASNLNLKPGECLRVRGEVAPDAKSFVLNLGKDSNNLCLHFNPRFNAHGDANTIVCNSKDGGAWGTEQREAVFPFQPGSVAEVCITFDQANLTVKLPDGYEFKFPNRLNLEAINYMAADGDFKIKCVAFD
Sequence of Galectin-3 (P17931 whole entry, the tested form may be a part): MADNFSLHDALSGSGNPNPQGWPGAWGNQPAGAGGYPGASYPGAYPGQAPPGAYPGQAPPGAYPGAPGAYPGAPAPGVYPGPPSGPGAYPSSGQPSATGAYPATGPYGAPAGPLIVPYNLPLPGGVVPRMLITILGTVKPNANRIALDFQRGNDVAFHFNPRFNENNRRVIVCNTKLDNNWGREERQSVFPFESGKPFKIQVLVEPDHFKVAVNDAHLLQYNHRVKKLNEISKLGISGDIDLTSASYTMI
Sequence of Galectin-9 (O00182 whole entry, the tested form may be a part): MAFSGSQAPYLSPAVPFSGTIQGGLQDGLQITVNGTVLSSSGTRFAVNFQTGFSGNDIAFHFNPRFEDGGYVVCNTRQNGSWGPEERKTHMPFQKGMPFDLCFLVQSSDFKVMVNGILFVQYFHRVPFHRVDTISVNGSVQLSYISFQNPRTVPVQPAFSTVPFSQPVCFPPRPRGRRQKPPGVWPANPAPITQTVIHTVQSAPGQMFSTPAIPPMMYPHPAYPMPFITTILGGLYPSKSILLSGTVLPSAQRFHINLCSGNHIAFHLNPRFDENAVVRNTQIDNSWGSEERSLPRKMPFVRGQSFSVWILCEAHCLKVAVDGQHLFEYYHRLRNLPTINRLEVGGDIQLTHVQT
Sequence of Galectin-7 (P47929 whole entry): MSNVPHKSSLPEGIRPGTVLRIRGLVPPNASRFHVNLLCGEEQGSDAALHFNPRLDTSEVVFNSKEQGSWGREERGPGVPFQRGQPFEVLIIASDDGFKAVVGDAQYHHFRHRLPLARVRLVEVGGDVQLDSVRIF

Usually Kd stands for the free concentration of one partner at which half of the binding sites on the other are occupied at equilibrium, for simple one-to-one binding. Read a low Kd as tighter binding. As to `CO[C@@H]1O[C@H](CO)[C@@H](O[C@@H]2O[C@H](CO)[C@H](O)[C@H](NC(=O)c3cccc4ccccc34)[C@H]2O)[C@H](O)[C@H]1NC(C)=O`, the equilibrium dissociation constant (Kd) was 4.4 µM on Galectin-3, over 100 µM on Galectin-9, 25 µM on Galectin-1 [2] and 7.6 µM at Galectin-7. In assay [1], the outcome was Active.
As to `COc1cccc(C(=O)O[C@H]2[C@@H](O)[C@@H](CO)O[C@@H](S[C@@H]3O[C@H](CO)[C@H](O)[C@H](OC(=O)c4cccc(OC)c4)[C@H]3O)[C@@H]2O)c1`, the Kd at Galectin-3 was 0.69 µM; on Galectin-9, 1.4 µM; on Galectin-8 it was 42 µM; on Galectin-1 [5], 4.4 µM; at Galectin-7 it was 22 µM. Moreover, the outcome with A549 [3] and with PC-3 [4] was Active.
Turning to `CO[C@@H]1O[C@H](CO)[C@@H](O[C@@H]2O[C@H](CO)[C@H](O)[C@H](O)[C@H]2O)[C@H](O)[C@H]1OC(=O)c1cccc2ccccc12`, the Kd on Galectin-3 is 2.5 µM; at Galectin-9, 1.6 µM; on Galectin-8, 530 µM; at Galectin-1 [2], 14 µM; at Galectin-7, 54 µM.
For the compound `O=C(O[C@H]1[C@@H](O)[C@@H](CO)O[C@@H](S[C@@H]2O[C@H](CO)[C@H](O)[C@H](OC(=O)c3ccccc3)[C@H]2O)[C@@H]1O)c1ccccc1`, the Kd on Galectin-3 amounted to 1.6 µM; at Galectin-9, 2.2 µM; on Galectin-8 it was 104 µM; on Galectin-1 [5], 6.4 µM; at Galectin-7, 22 µM.
On to `O=C(O[C@H]1[C@@H](O)[C@@H](CO)O[C@@H](S[C@@H]2O[C@H](CO)[C@H](O)[C@H](OC(=O)c3cccc4ccccc34)[C@H]2O)[C@@H]1O)c1cccc2ccccc12`, for which the Kd at Galectin-3 worked out at 3.8 µM; at Galectin-9 it was 8.3 µM; on Galectin-8 it was 24 µM; at Galectin-1 [5], 16.8 µM; at Galectin-7 it was 24 µM. Besides, the result in the assay with PC-3 [6] and with A549 [7] was Active.
Turning to `O=C(N[C@H]1[C@@H](O)[C@@H](CO)O[C@@H](S[C@@H]2O[C@H](CO)[C@H](O)[C@H](NC(=O)c3ccccc3)[C@H]2O)[C@@H]1O)c1ccccc1`, the equilibrium dissociation constant (Kd) on Galectin-9 worked out at 7 µM; at Galectin-1 [2], 35 µM; at Galectin-7, 4.3 µM. Further, the outcome in assay [1] was Active.
Regarding `O=C(N[C@H]1[C@@H](O)[C@@H](CO)O[C@@H](S[C@@H]2O[C@H](CO)[C@H](O)[C@H](NC(=O)c3ccc4ccccc4c3)[C@H]2O)[C@@H]1O)c1ccc2ccccc2c1`, the Kd at Galectin-3 is 0.16 µM; on Galectin-9, 0.73 µM; at Galectin-8, over 100 µM; at Galectin-1 [2], 9.6 µM; on Galectin-7, 1.7 µM.
Consider `CC(=O)N[C@@H]1[C@@H](O)[C@H](O[C@@H]2O[C@H](CO)[C@H](O)[C@H](O)[C@H]2O)[C@@H](CO)O[C@H]1O`, for which the dissociation constant Kd at Galectin-3 turned out to be 59 µM; at Galectin-9, 490 µM; at Galectin-8, 1000 µM; on Galectin-7, 550 µM.
`Cc1ccc(C(=O)O[C@H]2[C@@H](O)[C@@H](CO)O[C@@H](S[C@@H]3O[C@H](CO)[C@H](O)[C@H](OC(=O)c4ccc(C)cc4)[C@H]3O)[C@@H]2O)cc1`: the Kd came to 3.6 µM on Galectin-3; 15 µM at Galectin-9; 135 µM on Galectin-8; 10.3 µM at Galectin-1 [5]; 190 µM on Galectin-7.
Regarding `O=C(O[C@H]1[C@@H](O)[C@@H](CO)O[C@@H](S[C@@H]2O[C@H](CO)[C@H](O)[C@H](OC(=O)c3ccc4ccccc4c3)[C@H]2O)[C@@H]1O)c1ccc2ccccc2c1`, the Kd at Galectin-3 worked out at 10.7 µM; at Galectin-9 it was 2.8 µM; at Galectin-8, 100 µM; on Galectin-1 [5], 14.7 µM; on Galectin-7, 48 µM.
In the case of `COc1cccc(C(=O)N[C@H]2[C@@H](O)[C@@H](CO)O[C@@H](S[C@@H]3O[C@H](CO)[C@H](O)[C@H](NC(=O)c4cccc(OC)c4)[C@H]3O)[C@@H]2O)c1`, the Kd on Galectin-9 is 1.8 µM; at Galectin-8, 100 µM; on Galectin-1 [2] it was 2 µM; on Galectin-7, 2.1 µM.

The values above are taken from ChEMBL document CHEMBL1151729 (J Med Chem, 2008).
